One series deals with Cytochrome P450 2D6 (Homo sapiens, UniProt P10635). Put plainly: Inhibition of CYP2D6 in human liver microsomes using dextromethorphan as substrate by LC-MS/MS analysis in presence of NADPH. The series is classed as ADME. For orientation: Liver microsomes are vesicles of endoplasmic reticulum, rich in cytochrome P450 enzymes.
Series [1] is filed under the species Rattus norvegicus. Briefly: Displacement of [3H]PK-11195 from benzodiazepine receptor in rat heart assessed as remaining radioligand binding at 10 uM after 15 mins by scintillation counting method relative to control. A general note: Loss of bound radioactivity is the signal in a displacement assay; it reports binding, not function.
In the next series the test system is Plasma. Put plainly: Unbound plasma concentration in Harlan Sprague-Dawley rat model of AITC-induced flinching at 30 mg/kg, po at 1 hr. Type of series: ADME, organism-based. Particulars: in vivo. The procedure, abridged:
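Rats were given vehicle (2% HPMC/1% Tween-80) or compound orally at 1, 3, 10 or 30 mg/kg. After 1 h, 0.1% AITC was injected into one left ventral hind paw, and nocifensive flinching was recorded over the first minute. Unbound plasma concentration was measured at 1 h, n = 8 per dose. In vivo IC50/IC90 came from the exposure–response relationship across individual animals.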

Series [2] addresses Kappa-type opioid receptor (Rattus norvegicus) (UniProt P34975). Put plainly: Displacement of [3H]U-69593 from rat recombinant kappa opioid receptor expressed in CHO cells assessed as remaining radioligand binding at 10 uM after 60 mins by scintillation counting method relative to control. The series is classed as cell-based.
The nature of series [3]: Ratio of unbound plasma concentration in Harlan Sprague-Dawley rat model of AITC-induced flinching at 1 mg/kg, po to IC50 for rat TRPA1 expressed in tetracycline-inducible T-REx expression system transfected CHO cells by 45Ca2+ uptake assay. Particulars: in vivo. Type of series: ADME, organism-based. A digest of the protocol:
(§1)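 Rats dosed orally at 1, 3, 10 or 30 mg/kg in 2% HPMC/1% Tween-80 vehicle. After 1 h, unbound plasma concentration measured (n = 8 per dose), intraplantar AITC (0.1%) given and flinching scored over the first minute. Unbound concentration divided by in vitro rat TRPA1 45Ca2+ IC50.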

Series [4] can be described thus: Volume of distribution at steady state in rat at 0.5 mg/kg, iv as single dose. The series is classed as ADME, organism-based. The conditions noted are these: in vivo, read-out: Vdss. A digest of the protocol:
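Single intravenous dose of 0.5 mg/kg given to rats, formulated in 100% DMSO.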

For series [5], the target named is 5-hydroxytryptamine receptor 2B (Homo sapiens) (UniProt P41595). Put plainly: Displacement of [3H]mesulergine from human recombinant 5HT2B receptor expressed in CHO cells assessed as remaining radioligand binding at 10 uM after 60 mins by scintillation counting method relative to control. Type of series: cell-based.
Chain of 5-hydroxytryptamine receptor 2B (Homo sapiens) (P41595 whole entry): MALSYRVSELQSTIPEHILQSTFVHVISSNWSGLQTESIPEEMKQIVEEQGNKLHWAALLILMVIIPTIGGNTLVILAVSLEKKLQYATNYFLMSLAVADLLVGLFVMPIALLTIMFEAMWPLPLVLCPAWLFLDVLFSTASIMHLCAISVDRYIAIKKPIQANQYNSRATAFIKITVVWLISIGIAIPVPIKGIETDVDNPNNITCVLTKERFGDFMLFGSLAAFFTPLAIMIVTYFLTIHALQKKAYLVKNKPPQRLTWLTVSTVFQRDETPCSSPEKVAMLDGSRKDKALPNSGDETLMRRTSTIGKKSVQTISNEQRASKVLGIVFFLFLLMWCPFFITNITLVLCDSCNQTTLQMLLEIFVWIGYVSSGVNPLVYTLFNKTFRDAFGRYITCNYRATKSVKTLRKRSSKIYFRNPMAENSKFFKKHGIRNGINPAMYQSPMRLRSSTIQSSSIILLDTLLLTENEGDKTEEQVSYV
A short description of series [6]: Ratio of unbound plasma concentration in Harlan Sprague-Dawley rat model of AITC-induced flinching at 3 mg/kg, po to IC50 for rat TRPA1 expressed in tetracycline-inducible T-REx expression system transfected CHO cells by 45Ca2+ uptake assay. The series is classed as ADME, organism-based. The conditions noted are these: in vivo. The procedure, abridged:
as §1

The subject of the next series is Jurkat. Briefly: Displacement of [3H]DTG from sigma receptor in human Jurkat cells assessed as remaining radioligand binding at 10 uM after 120 mins by scintillation counting method relative to control. The series is classed as cell-based.
Series [7] has as its target Transient receptor potential cation channel subfamily A member 1 (Homo sapiens, UniProt O75762). Put plainly: Antagonist activity at human TRPA1 expressed in tetracycline-inducible T-REx expression system transfected CHO cells assessed as inhibition of AITC-induced Ca2+ influx preincubated for 2 mins followed by AITC addition measured for 2 mins by Fluo-4 dye based FLIPR assay. The series is classed as cell-based.

Series [8] addresses Transient receptor potential cation channel subfamily M member 8 (Rattus norvegicus) (UniProt Q8R455). Put plainly: Antagonist activity at rat TRPM8 assessed as inhibition of icilin-induced Ca2+ influx up to 10 uM preincubated for 2.5 mins followed by icilin addition measured for 1 min by luminescence assay.
Series [9] concerns the target Transient receptor potential cation channel subfamily A member 1 (Rattus norvegicus, UniProt Q6RI86). Put plainly: Antagonist activity at rat TRPA1 expressed in tetracycline-inducible T-REx expression system transfected CHO cells assessed as inhibition of AITC-induced 45Ca2+ uptake preincubated for 1 min followed by AITC addition measured after 12 mins. The series is classed as cell-based.

The target in series [10] is C-X-C chemokine receptor type 2 (Homo sapiens) (UniProt P25025). Briefly: Displacement of [125I]IL-8 from human recombinant CXCR2 expressed in HEK293 cells assessed as remaining radioligand binding at 10 uM after 60 mins by scintillation counting method relative to control. The series is classed as cell-based.
Chain of C-X-C chemokine receptor type 2 (Homo sapiens) (P25025 whole entry): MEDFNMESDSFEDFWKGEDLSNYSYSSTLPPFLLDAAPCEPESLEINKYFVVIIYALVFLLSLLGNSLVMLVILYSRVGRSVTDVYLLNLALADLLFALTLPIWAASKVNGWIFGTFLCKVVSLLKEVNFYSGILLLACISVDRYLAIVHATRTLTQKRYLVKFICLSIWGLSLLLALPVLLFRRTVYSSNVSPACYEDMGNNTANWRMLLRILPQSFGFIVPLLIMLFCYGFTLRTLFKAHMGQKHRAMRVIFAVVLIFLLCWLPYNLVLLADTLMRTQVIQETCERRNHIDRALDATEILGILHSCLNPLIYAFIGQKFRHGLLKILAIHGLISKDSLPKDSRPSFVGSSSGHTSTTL
For series [11], the target named is Adenosine receptor A2a (Homo sapiens) (UniProt P29274). Briefly: Displacement of [3H]CGS-21680 from human recombinant adenosine A2A receptor expressed in HEK293 cells assessed as remaining radioligand binding at 10 uM after 120 mins by scintillation counting method relative to control. The series is classed as cell-based.
Chain of Adenosine receptor A2a (Homo sapiens) (P29274 whole entry): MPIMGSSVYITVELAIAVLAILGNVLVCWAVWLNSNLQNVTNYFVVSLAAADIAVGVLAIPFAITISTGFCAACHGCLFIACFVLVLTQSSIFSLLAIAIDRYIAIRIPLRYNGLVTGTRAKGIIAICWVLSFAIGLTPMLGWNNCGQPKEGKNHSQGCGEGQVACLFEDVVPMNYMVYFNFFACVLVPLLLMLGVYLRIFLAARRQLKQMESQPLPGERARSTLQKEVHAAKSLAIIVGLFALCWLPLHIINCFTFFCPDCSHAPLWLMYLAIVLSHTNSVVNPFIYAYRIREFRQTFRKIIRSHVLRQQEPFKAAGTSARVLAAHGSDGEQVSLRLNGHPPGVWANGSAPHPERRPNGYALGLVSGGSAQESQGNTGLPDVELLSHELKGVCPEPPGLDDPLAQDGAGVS
Series [12] addresses Muscarinic acetylcholine receptor M1 (Homo sapiens) (UniProt P11229). Put plainly: Displacement of [3H]pirenzepine from human recombinant muscarinic M1 receptor expressed in CHO cells assessed as remaining radioligand binding at 10 uM after 60 mins by scintillation counting method relative to control. Type of series: cell-based.
Series [13] deals with 5-hydroxytryptamine receptor 2A (Homo sapiens) (UniProt P28223). Put plainly: Displacement of [3H]ketanserin from human recombinant 5HT2A receptor expressed in HEK293 cells assessed as remaining radioligand binding at 10 uM after 60 mins by scintillation counting method relative to control. Type of series: cell-based.
Series [14] deals with 5-hydroxytryptamine receptor 6 (Homo sapiens) (UniProt P50406). Put plainly: Displacement of [3H]LSD from human recombinant 5HT6 receptor expressed in CHO cells assessed as remaining radioligand binding at 10 uM after 120 mins by scintillation counting method relative to control. Type of series: cell-based.
The nature of series [15]: Solubility of compound in pH 7.4 phosphate buffered saline. Type of series: physicochemical.
Series [16] deals with Mu-type opioid receptor (Homo sapiens) (UniProt P35372). Briefly: Displacement of [3H]DAMGO from human recombinant mu opioid receptor expressed in HEK293 cells assessed as remaining radioligand binding at 10 uM after 120 mins by scintillation counting method relative to control. The series is classed as cell-based.
Chain of Mu-type opioid receptor (Homo sapiens) (P35372 whole entry): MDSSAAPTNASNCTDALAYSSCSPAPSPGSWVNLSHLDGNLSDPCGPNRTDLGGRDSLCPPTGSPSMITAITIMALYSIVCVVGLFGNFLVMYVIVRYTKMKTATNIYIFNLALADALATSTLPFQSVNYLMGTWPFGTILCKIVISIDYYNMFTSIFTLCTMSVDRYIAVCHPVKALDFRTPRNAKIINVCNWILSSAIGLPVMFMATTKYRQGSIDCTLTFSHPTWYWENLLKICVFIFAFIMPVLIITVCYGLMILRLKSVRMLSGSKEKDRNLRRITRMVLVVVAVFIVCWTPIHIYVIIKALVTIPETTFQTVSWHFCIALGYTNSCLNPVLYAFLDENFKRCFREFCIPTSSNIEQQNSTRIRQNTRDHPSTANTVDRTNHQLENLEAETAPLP
In series [17] the test system is Rattus norvegicus. Briefly: Binding affinity to TRPA1 in Harlan Sprague-Dawley rat model of AITC-induced flinching at 30 mg/kg, po in presence of AITC. The series is classed as functional, organism-based.
Series [18] has as its target Urotensin-2 receptor (Homo sapiens) (UniProt Q9UKP6). Briefly: Displacement of [125I]urotensin-2 from human recombinant urotensin-2 receptor expressed in CHO cells assessed as remaining radioligand binding at 10 uM after 120 mins by scintillation counting method relative to control. Type of series: cell-based.
For series [19], the target named is Substance-K receptor (Homo sapiens) (UniProt P21452). Briefly: Displacement of [125I]NKA from human recombinant NK2 receptor expressed in CHO cells assessed as remaining radioligand binding at 10 uM after 60 mins by scintillation counting method relative to control. Type of series: cell-based.
Chain of Substance-K receptor (Homo sapiens) (P21452 whole entry): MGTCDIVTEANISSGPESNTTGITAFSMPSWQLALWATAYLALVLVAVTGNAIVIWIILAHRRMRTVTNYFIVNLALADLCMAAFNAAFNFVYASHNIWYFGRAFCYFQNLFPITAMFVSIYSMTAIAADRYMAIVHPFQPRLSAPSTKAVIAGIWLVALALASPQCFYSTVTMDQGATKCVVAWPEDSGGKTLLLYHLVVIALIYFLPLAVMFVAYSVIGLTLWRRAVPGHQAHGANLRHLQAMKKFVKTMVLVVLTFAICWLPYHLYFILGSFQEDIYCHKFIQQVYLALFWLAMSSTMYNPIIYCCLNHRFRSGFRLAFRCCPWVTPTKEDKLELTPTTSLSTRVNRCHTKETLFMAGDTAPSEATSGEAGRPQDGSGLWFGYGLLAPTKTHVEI
In series [20] the target is Cannabinoid receptor 1 (Homo sapiens) (UniProt P21554). Briefly: Displacement of [3H]CP-55940 from human recombinant CB1 receptor expressed in CHO cells assessed as remaining radioligand binding at 10 uM after 120 mins by scintillation counting method relative to control. The series is classed as cell-based.
Chain of Cannabinoid receptor 1 (Homo sapiens) (P21554 whole entry): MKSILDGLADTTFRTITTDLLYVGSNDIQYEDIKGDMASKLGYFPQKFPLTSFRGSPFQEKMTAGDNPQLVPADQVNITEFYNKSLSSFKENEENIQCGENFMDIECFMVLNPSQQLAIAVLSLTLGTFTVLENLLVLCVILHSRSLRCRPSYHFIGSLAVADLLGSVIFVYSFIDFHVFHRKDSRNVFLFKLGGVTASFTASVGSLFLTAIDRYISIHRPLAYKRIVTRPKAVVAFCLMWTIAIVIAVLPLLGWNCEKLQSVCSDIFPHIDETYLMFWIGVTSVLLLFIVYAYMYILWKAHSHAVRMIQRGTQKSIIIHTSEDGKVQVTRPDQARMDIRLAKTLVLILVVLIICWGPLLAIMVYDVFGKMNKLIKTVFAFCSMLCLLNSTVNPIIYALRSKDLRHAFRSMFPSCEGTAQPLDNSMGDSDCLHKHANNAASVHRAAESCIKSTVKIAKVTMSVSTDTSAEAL
For series [21], the target named is Beta-2 adrenergic receptor (Homo sapiens) (UniProt P07550). Briefly: Displacement of (-)-[3H]CGP-12177 from human recombinant adrenergic beta2 receptor expressed in CHO cells assessed as remaining radioligand binding at 10 uM after 120 mins by scintillation counting method relative to control. The series is classed as cell-based.
Chain of Beta-2 adrenergic receptor (Homo sapiens) (P07550 whole entry, looked up): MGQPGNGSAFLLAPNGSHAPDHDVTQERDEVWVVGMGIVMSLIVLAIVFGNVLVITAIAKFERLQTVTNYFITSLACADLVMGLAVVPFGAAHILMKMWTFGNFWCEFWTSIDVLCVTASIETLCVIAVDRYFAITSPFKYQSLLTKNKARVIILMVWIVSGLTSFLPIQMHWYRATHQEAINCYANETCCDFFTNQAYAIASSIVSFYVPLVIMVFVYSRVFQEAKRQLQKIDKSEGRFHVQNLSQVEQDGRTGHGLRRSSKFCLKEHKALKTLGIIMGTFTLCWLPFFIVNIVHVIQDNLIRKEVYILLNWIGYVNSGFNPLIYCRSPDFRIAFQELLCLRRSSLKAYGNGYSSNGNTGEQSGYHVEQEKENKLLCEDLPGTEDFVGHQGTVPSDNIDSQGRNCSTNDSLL

Converted amounts (≈) assume the structure as drawn. The source made the active and inactive calls. No cut-off for these calls is given here.

By IC50 is commonly meant the midpoint of a concentration-inhibition curve. A word on the solubility: it is the concentration that dissolves in the medium under given conditions. Low readings indicate a poorly soluble substance, high ones a readily soluble substance.

Chain of Kappa-type opioid receptor (Rattus norvegicus) (P34975 whole entry): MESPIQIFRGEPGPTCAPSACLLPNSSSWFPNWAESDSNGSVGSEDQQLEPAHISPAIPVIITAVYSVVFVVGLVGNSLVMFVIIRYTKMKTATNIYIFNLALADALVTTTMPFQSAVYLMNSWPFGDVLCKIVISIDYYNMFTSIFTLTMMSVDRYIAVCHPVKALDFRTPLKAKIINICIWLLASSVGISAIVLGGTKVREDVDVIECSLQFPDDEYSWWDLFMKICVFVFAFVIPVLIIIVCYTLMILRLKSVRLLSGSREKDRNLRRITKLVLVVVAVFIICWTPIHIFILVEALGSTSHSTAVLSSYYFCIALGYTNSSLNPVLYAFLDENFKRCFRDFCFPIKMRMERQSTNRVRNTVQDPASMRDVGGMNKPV
Chain of Transient receptor potential cation channel subfamily M member 8 (Rattus norvegicus) (Q8R455 whole entry, looked up): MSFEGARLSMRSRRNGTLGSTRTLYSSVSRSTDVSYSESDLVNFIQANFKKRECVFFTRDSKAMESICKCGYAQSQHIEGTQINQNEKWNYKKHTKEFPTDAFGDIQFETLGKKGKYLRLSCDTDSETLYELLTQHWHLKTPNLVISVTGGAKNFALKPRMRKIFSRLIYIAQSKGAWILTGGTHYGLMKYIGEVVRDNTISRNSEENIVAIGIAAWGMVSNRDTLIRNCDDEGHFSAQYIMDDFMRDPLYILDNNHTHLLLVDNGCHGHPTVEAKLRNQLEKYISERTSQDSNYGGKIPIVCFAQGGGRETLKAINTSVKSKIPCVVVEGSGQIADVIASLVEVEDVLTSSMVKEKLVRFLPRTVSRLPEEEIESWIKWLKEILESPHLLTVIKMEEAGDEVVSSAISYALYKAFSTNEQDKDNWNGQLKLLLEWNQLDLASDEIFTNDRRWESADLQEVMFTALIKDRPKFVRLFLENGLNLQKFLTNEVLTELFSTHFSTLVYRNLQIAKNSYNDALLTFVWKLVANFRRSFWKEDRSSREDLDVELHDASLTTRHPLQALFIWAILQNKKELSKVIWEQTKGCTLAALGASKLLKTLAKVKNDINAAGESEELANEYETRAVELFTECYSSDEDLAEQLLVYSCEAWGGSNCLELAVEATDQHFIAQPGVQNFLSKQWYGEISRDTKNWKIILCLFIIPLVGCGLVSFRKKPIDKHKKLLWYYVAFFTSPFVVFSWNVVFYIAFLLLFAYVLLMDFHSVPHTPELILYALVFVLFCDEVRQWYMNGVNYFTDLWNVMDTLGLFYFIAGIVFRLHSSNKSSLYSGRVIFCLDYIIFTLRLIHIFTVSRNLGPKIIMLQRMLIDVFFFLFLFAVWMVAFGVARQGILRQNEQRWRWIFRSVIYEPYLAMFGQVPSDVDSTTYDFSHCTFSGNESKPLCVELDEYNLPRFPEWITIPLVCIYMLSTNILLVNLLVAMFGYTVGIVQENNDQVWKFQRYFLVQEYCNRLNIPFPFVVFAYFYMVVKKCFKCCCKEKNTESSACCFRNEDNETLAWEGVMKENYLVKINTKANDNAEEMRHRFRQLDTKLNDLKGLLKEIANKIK
Chain of Urotensin-2 receptor (Homo sapiens) (Q9UKP6 whole entry): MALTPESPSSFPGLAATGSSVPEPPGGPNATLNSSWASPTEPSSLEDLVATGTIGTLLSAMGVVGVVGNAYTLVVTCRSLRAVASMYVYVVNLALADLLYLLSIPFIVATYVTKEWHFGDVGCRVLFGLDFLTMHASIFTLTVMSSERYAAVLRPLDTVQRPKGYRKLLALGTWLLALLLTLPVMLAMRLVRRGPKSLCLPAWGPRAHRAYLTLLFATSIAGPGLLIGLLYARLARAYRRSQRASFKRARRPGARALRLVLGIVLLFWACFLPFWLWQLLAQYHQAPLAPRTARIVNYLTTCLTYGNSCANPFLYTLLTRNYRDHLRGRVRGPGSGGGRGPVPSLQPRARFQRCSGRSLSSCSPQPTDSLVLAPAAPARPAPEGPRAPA

`Cn1cnc2ncn(Cc3nc(CCc4ccc(Cl)cc4)no3)c(=O)c21`: the IC50 at Cytochrome P450 2D6 was > 27000 nM; in [7] it was 20 nM; in [9] it was 71 nM. The Activity (in the series filed under Rattus norvegicus [1]; in series [2]; in [5]; with Jurkat; in series [10]; in series [11]) was > 77% in each case. In addition, the Activity in series [12], in series [13], in series [14], in series [16], in [18] and in series [19] was > 77% each time. Further, the Activity in series [20] and in [21] was > 77% each time. The “Cp(f)” value in the series on Plasma came to 2200 nM. Besides, the Ratio in series [3] came out at 0.72; in [6] it was 2.7. Besides, the Vd in series [4] stood at 1.7 L/kg. Also, the inhibition entry in [8] was “inactive”. In addition, the concentration in solution in [15] (solubility) was 226 µM (≈ 83.8 µg/mL). In addition, in the series on Rattus norvegicus [17], the result was Active.

The values above are taken from ChEMBL document CHEMBL3784976 (J Med Chem, 2016).
